Assays:
Human betaherpesvirus 5 [1] = assay: Antiviral activity against human cytomegalovirus by plaque reduction assay; type: functional, organism-based
Method in brief: (§1)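 Plaque reduction in HFF monolayers (MEM(E), 10% FBS) infected with a 0.2 mL inoculum of ca. 100 PFU HCMV Towne strain. Compounds were dissolved in the overlay medium. IC50 from linear regression of percent inhibition against log concentration, average of two or more experiments. Ganciclovir positive control.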

HFF = assay: Cytotoxicity produced in human foreskin fibroblasts (HFF) cells estimated by visual scoring of cells unaffected by virus infection.; type: ADME, cell-based
Method in brief: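 Uninfected HFF cells in the HCMV plaque-reduction plates were examined at 35-fold magnification on the day of plaque staining. Drug-induced cytopathology was scored 0–4. IC50 from regression of percent inhibition against log concentration, average of two or more experiments.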

Human alphaherpesvirus 1 [2] = assay: Antiviral activity against herpes simplex virus type 1 using ELISA; type: functional, organism-based
Human betaherpesvirus 5 [3] = assay: Antiviral activity against human cytomegalovirus (HCMV) in plaque reduction assay; type: functional, organism-based; method in brief: as §1
KB = assay: Cytotoxicity (growth inhibition) against human epidermoid oral carcinoma KB cell line.; type: functional, cell-based
Method in brief: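 KB cells grown in MEM(H) with 10% calf serum. Cytotoxicity measured by a staining method. IC50 from linear regression of percent inhibition against log drug concentration, average of two or more experiments.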

Human alphaherpesvirus 1 [4] = assay: Antiviral activity against herpes simplex virus using ELISA; type: functional, organism-based
Human betaherpesvirus 5 [5] = assay: Antiviral activity against human cytomegalo virus using ELISA; type: functional, organism-based
Method in brief: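 HCMV (Towne strain, plaque-purified isolate P0) measured by enzyme immunoassay in MRC-5 human embryonic lung cells grown in MEM(E) with 10% FBS. IC50 from linear regression of percent inhibition against log concentration, averaged over two or more experiments. Ganciclovir positive control.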

[6] = Half life was determined; type: ADME
Human alphaherpesvirus 1 [7] = assay: Inhibitory concentration against HSV-1; type: functional, organism-based

SMILES | IC50 (Human betaherpesvirus 5 [1]) [µM] | IC50 (HFF) [µM] | IC50 (KB) [µM] | further results
COCCOCn1cc(C(=N)S)c2cncnc21 | > 100 | – | – | –
CCOCn1cc(C(=N)S)c2c(O)ncnc21 | > 100 | – | – | –
CCOCn1cc(C(=N)S)c2c(NC)ncnc21 | 20 | – | – | –
CCCn1c(N)c(C#N)c2c(N)ncnc21 | – | 100 | 15 | IC50 (Human alphaherpesvirus 1 [2]): 2.5 µM; IC50 (Human betaherpesvirus 5 [3]): 0.5 µM
COCCOCn1c(N)c(C#N)c2c(N)ncnc21 | 8.2 | > 100 | 210 | IC50 (Human alphaherpesvirus 1 [4]): > 100 µM; IC50 (Human betaherpesvirus 5 [5]): 9 µM
CCNc1ncnc2c1c(C(=N)S)cn2COCC | > 100 | – | – | –
CCNc1ncnc2c1c(C#N)cn2COCC | > 100 | – | – | –
COCCOCn1cc(C#N)c2c(S)ncnc21 | > 100 | – | – | –
CNc1c(C#N)c2c(N)ncnc2n1COCCOC | > 100 | > 100 | > 100 | IC50 (Human alphaherpesvirus 1 [4]): > 100 µM
N#Cc1c(Br)n(COCc2ccccc2)c2ncnc(N)c12 | > 100 | > 100 | > 100 | –
CCOCn1cc(C#N)c2c(OC)ncnc21 | > 100 | – | – | –
CCOc1ncnc2c1c(C#N)cn2COCCOC | > 100 | – | – | –
COCCOCn1cc(C#N)c2c(O)ncnc21 | > 100 | – | – | –
NC(=S)c1c(N)n(COCc2ccccc2)c2ncnc(N)c12 | 16 | > 100 | 225 | IC50 (Human alphaherpesvirus 1 [4]): 60 µM; IC50 (Human betaherpesvirus 5 [5]): 19 µM
COCCOCn1c(N)c(C(N)=S)c2c(N)ncnc21 | 5 | > 100 | > 320 | IC50 (Human alphaherpesvirus 1 [4]): 100 µM; IC50 (Human betaherpesvirus 5 [5]): 20 µM
Nc1nc2c(ncn2COCCO)c(=O)[nH]1 [ACYCLOVIR] | > 100 | > 100 | > 100 | –
CCOCn1c(N)c(C#N)c2c(N)ncnc21 | 7.2 | > 100 | 138 | IC50 (Human alphaherpesvirus 1 [4]): 68 µM; IC50 (Human betaherpesvirus 5 [5]): 12 µM
Cc1cccc(Cn2c(N)c(C#N)c3c(N)ncnc32)c1 | – | 100 | > 100 | IC50 (Human alphaherpesvirus 1 [2]): > 100 µM; IC50 (Human betaherpesvirus 5 [3]): 32 µM
CCOCn1cc(C#N)c2c(N(C)C)ncnc21 | > 100 | – | – | –
Cc1ccc(Cn2c(N)c(C#N)c3c(N)ncnc32)cc1 | – | 32 | > 100 | IC50 (Human alphaherpesvirus 1 [2]): 60 µM; IC50 (Human betaherpesvirus 5 [3]): 0.3 µM

SMILES | IC50 (Human betaherpesvirus 5 [1]) [µM] | IC50 (HFF) [µM] | IC50 (KB) [µM] | further results
CCOCn1cc(C#N)c2c(S)ncnc21 | > 100 | – | – | –
N#Cc1c(N)n(COCc2ccccc2)c2ncnc(N)c12 | 2.8 | > 100 | 118 | IC50 (Human alphaherpesvirus 1 [4]): 12.5 µM; IC50 (Human betaherpesvirus 5 [5]): 9 µM
CCOCn1cc(C(=N)S)c2cncnc21 | > 100 | – | – | –
CCOCn1cc(C#N)c2cncnc21 | > 100 | – | – | –
COCCOCn1cc(C#N)c2c(OC)ncnc21 | > 100 | – | – | –
CCOCn1cc(C#N)c2c(Cl)ncnc21 | > 100 | – | – | –
CCNc1ncnc2c1c(C#N)cn2COCCOC | > 100 | – | – | –
NC(=O)c1c(N)n(COCc2ccccc2)c2ncnc(N)c12 | > 100 | > 100 | > 100 | IC50 (Human betaherpesvirus 5 [5]): > 100 µM
COCCOCn1cc(C#N)c2cncnc21 | > 100 | – | – | –
COCCOCn1cc(C(N)=S)c2c(N)ncnc21 | 1.3 | > 100 | – | –
CCOCn1cc(C#N)c2c(O)ncnc21 | > 100 | – | – | –
CCOCn1c(N)c(C(N)=O)c2c(N)ncnc21 | > 100 | > 100 | > 100 | IC50 (Human betaherpesvirus 5 [5]): > 100 µM
CCOCn1cc(C(=N)S)c2c(N)ncnc21 | – | > 32 | 60 | –
COCCOCn1cc(C#N)c2c(N)ncnc21 | – | > 100 | > 100 | IC50 (Human alphaherpesvirus 1 [4]): > 100 µM
CCOCn1cc(C#N)c2c(OCC)ncnc21 | > 100 | – | – | –
COCCOCn1cc(C(=N)S)c2c(N(C)C)ncnc21 | > 100 | – | – | T1/2 [6]: 150 h
CCOCn1c(Br)c(C#N)c2c(N)ncnc21 | > 100 | > 100 | > 100 | –
CNc1ncnc2c1c(C(=N)S)cn2COCCOC | 20 | – | – | IC50 (Human alphaherpesvirus 1 [7]): 30 µM
CCOCn1cc(C#N)c2c(N)ncnc21 | > 100 | > 100 | > 100 | –
CCOCn1c(N)c(C(=N)S)c2c(N)ncnc21 | 16 | > 100 | > 320 | IC50 (Human alphaherpesvirus 1 [4]): 100 µM; IC50 (Human betaherpesvirus 5 [5]): 45 µM

SMILES | IC50 (Human betaherpesvirus 5 [1]) [µM] | IC50 (HFF) [µM] | IC50 (KB) [µM] | further results
COCCOCn1c(N(C)C)c(C#N)c2c(N)ncnc21 | > 100 | > 100 | > 100 | IC50 (Human alphaherpesvirus 1 [4]): > 100 µM
CCOCn1cc(C#N)c2c(NC)ncnc21 | > 100 | – | – | –
Nc1nc2c(ncn2COC(CO)CO)c(=O)[nH]1 [GANCICLOVIR] | – | > 100 | > 320 | IC50 (Human betaherpesvirus 5 [5]): 2.2 µM
COCCOCn1cc(C(=N)S)c2c(O)ncnc21 | > 100 | – | – | –
CNc1ncnc2c1c(C#N)cn2COCCOC | > 100 | – | – | –
COCCOCn1c(Br)c(C#N)c2c(N)ncnc21 | > 100 | > 100 | > 100 | –
COCCOCn1cc(C(=N)S)c2c(OC)ncnc21 | > 100 | – | – | –
CCOCn1cc(C(=N)S)c2c(OC)ncnc21 | > 100 | – | – | –
COc1ccc(Cn2c(N)c(C#N)c3c(N)ncnc32)cc1 | – | 100 | 50 | IC50 (Human alphaherpesvirus 1 [2]): 10 µM; IC50 (Human betaherpesvirus 5 [3]): 9 µM
C=CCn1c(N)c(C#N)c2c(N)ncnc21 | – | 100 | > 100 | IC50 (Human alphaherpesvirus 1 [2]): 40 µM; IC50 (Human betaherpesvirus 5 [3]): 1.9 µM
N#Cc1c(N)n(Cc2ccccc2)c2ncnc(N)c12 | – | 100 | 34 | IC50 (Human alphaherpesvirus 1 [2]): 10 µM; IC50 (Human betaherpesvirus 5 [3]): 3.3 µM
COCCOCn1cc(C#N)c2c(Cl)ncnc21 | > 100 | – | – | –
COCCOCn1c(N)c(C(N)=O)c2c(N)ncnc21 | > 100 | > 100 | > 100 | IC50 (Human betaherpesvirus 5 [5]): > 100 µM
CCNc1ncnc2c1c(C(=N)S)cn2COCCOC | > 100 | – | – | –
CCOCn1cc(C(=N)S)c2c(OCC)ncnc21 | > 100 | – | – | –
COCCOCn1cc(C(=N)S)c2c(S)ncnc21 | > 100 | – | – | –
COCCOCn1cc(C#N)c2c(N(C)C)ncnc21 | > 100 | – | – | –
CCOCn1cc(C(=N)S)c2c(N(C)C)ncnc21 | > 100 | – | – | –

Source: ChEMBL document CHEMBL1129622, “Synthesis of non-nucleoside analogs of toyocamycin, sangivamycin, and thiosangivamycin: the effect of certain 4- and 4,6-substituents on the antiviral activity of pyrrolo[2,3-d]pyrimidines” (J Med Chem, 1996)
